Calls of active or inactive are those of the source. The calls are words filed in the database; no cut-off is given here.
Key:
Mus musculus [1] = assay: Toxicity in Swiss albino mouse assessed as change in body weight at 5 mg/kg, po (reference value: 24.5 +/- 0.76 g); assay type: organism-based; parameters: dose 5 mg/kg, route oral; settings: in vivo
MDA-MB-231 [2] = assay: Cell cycle arrest in human MDA-MB-231 cells at 5 to 30 uM after 24 hrs by propidium iodide staining-based FACS analysis; assay type: functional
Procedure, shortened: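 MDA-MB-231 grown in DMEM with 10% FBS at 37 °C, 5% CO2; 24 h treatment, then cold-PBS wash, 2 × 10⁶ cells/ml, absolute-ethanol fixation, RNase A, propidium iodide 50 µg/mL for 30 min at room temperature; flow cytometric DNA content, sub-diploid fraction scored.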

MCF7 [3] = assay: Cytotoxicity against human MCF7 cells after 48 to 72 hrs by MTT assay; assay type: functional, cell-based
Procedure, shortened: (§1)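 Cells in DMEM, 10% FBS, 37 °C, 5% CO2, plated and incubated 24 h; compounds diluted in phenol-red-free DMEM with 0.5% FBS, vehicle control; after exposure, MTT (5 mg/mL stock) added 3 h, formazan dissolved in DMSO, absorbance 570 nm; IC50 derived; podophyllotoxin and tamoxifen positive controls.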

MDA-MB-231 [4] = assay: Cytotoxicity against human MDA-MB-231 cells after 72 hrs by MTT assay; assay type: functional, cell-based; settings: MDA-MB-231, 72 h; procedure, shortened: as §1
MCF7 [5] = assay: Cytotoxicity against human MCF7 cells after 48 hrs by MTT assay; assay type: functional, cell-based; settings: MCF7, 48 h; procedure, shortened: as §1
Mus musculus [6] = assay: Toxicity in Swiss albino mouse assessed as change in eosinophil count at 5 to 1000 mg/kg, po relative to control; assay type: organism-based; parameters: dose 5-1000 mg/kg, route oral; settings: in vivo
Mus musculus [7] = assay: Toxicity in Swiss albino mouse assessed as change in neutrophil count at 5 to 1000 mg/kg, po relative to control; assay type: organism-based; parameters: dose 5-1000 mg/kg, route oral; settings: in vivo
Homo sapiens = species on record: Homo sapiens; assay: Induction of microtubule stabilization (unknown origin) at 4 to 20 uM
Mus musculus [8] = assay: Toxicity in Swiss albino mouse assessed as absolute liver weight at 5 to 1000 mg/kg, po relative to control; assay type: organism-based; parameters: dose 5-1000 mg/kg, route oral; settings: in vivo
Mus musculus [9] = assay: Toxicity in Swiss albino mouse assessed as relative heart weight at 5 to 1000 mg/kg, po relative to control; assay type: organism-based; parameters: dose 5-1000 mg/kg, route oral; settings: in vivo
Procedure, shortened: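 One oral dose (5–1000 mg/kg; DMSO then 0.7% carboxymethyl cellulose vehicle; controls vehicle-only) was given to groups of 6 mice (3 male, 3 female). On day 7 the animals were sacrificed and necropsied for gross pathology. Absolute and relative weights of vital organs were recorded and compared with control.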

Mus musculus [10] = assay: Toxicity in Swiss albino mouse assessed as morbidity at 5 to 1000 mg/kg, po; assay type: organism-based; parameters: dose 5-1000 mg/kg, route oral; settings: in vivo
Procedure, shortened: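 Swiss albino mice (3 male, 3 female per group, 20-25 g) were given one oral dose of 5, 50, 300 or 1000 mg/kg in DMSO/0.7% carboxymethyl cellulose, or vehicle. Mortality and signs of ill health were checked hourly on the dosing day, then daily for 7 days. Checks covered skin, mucous membranes, eyes, secretions, lachrymation, pilo-erection, respiration, gait, posture and response to handling.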

Mus musculus [11] = assay: Toxicity in Swiss albino mouse assessed as change in cholesterol level at 1000 mg/kg, po (reference value: 81.64 +/- 4.26 mg/dL); assay type: organism-based; parameters: dose 1000 mg/kg, route oral; settings: in vivo
Mus musculus [12] = assay: Toxicity in Swiss albino mouse assessed as change in serum protein level at 5 mg/kg, po (reference value: 1.11 +/- 0.14 mg/ml); assay type: organism-based; parameters: dose 5 mg/kg, route oral; settings: in vivo
Mus musculus [13] = assay: Toxicity in Swiss albino mouse assessed as change in triglyceride level at 300 mg/kg, po (reference value: 121.45 +/- 24.02 mg/dL); assay type: organism-based; parameters: dose 300 mg/kg, route oral; settings: in vivo
Mus musculus [14] = assay: Toxicity in Swiss albino mouse assessed as change in creatinine level at 50 mg/kg, po (reference value: 0.63 +/- 0.18 mg/dL); assay type: organism-based; parameters: dose 50 mg/kg, route oral; settings: in vivo
Mus musculus [15] = assay: Toxicity in Swiss albino mouse assessed as change in creatinine level at 5 mg/kg, po (reference value: 0.63 +/- 0.18 mg/dL); assay type: organism-based; parameters: dose 5 mg/kg, route oral; settings: in vivo
Mus musculus [16] = assay: Toxicity in Swiss albino mouse assessed as change in albumin level at 50 mg/kg, po (reference value: 3.35 +/- 0.51 g/dL); assay type: organism-based; parameters: dose 50 mg/kg, route oral; settings: in vivo
Mus musculus [17] = assay: Toxicity in Swiss albino mouse assessed as change in albumin level at 5 mg/kg, po (reference value: 3.35 +/- 0.51 g/dL); assay type: organism-based; parameters: dose 5 mg/kg, route oral; settings: in vivo
Mus musculus [18] = assay: Toxicity in Swiss albino mouse assessed as change in SGPT level at 50 mg/kg, po (reference value: 12.28 +/- 3.73 U/L); assay type: organism-based; parameters: dose 50 mg/kg, route oral; settings: in vivo
Mus musculus [19] = assay: Toxicity in Swiss albino mouse assessed as change in SGPT level at 5 mg/kg, po (reference value: 12.28 +/- 3.73 U/L); assay type: organism-based; parameters: dose 5 mg/kg, route oral; settings: in vivo
Mus musculus [20] = assay: Toxicity in Swiss albino mouse assessed as change in SGOT level at 1000 mg/kg, po (reference value: 25.27 +/- 1.32 U/L); assay type: organism-based; parameters: dose 1000 mg/kg, route oral; settings: in vivo
Mus musculus [21] = assay: Toxicity in Swiss albino mouse assessed as change in SGOT level at 50 mg/kg, po (reference value: 25.27 +/- 1.32 U/L); assay type: organism-based; parameters: dose 50 mg/kg, route oral; settings: in vivo
Mus musculus [22] = assay: Toxicity in Swiss albino mouse assessed as change in SGOT level at 5 mg/kg, po (reference value: 25.27 +/- 1.32 U/L); assay type: organism-based; parameters: dose 5 mg/kg, route oral; settings: in vivo
Mus musculus [23] = assay: Toxicity in Swiss albino mouse assessed as change in ALKP level at 1000 mg/kg, po (reference value: 218.67 +/- 12.43 U/L); assay type: organism-based; parameters: dose 1000 mg/kg, route oral; settings: in vivo
Mus musculus [24] = assay: Toxicity in Swiss albino mouse assessed as change in ALKP level at 300 mg/kg, po (reference value: 218.67 +/- 12.43 U/L); assay type: organism-based; parameters: dose 300 mg/kg, route oral; settings: in vivo
Mus musculus [25] = assay: Toxicity in Swiss albino mouse assessed as change in ALKP level at 50 mg/kg, po (reference value: 218.67 +/- 12.43 U/L); assay type: organism-based; parameters: dose 50 mg/kg, route oral; settings: in vivo
Mus musculus [26] = assay: Toxicity in Swiss albino mouse assessed as change in WBC count at 1000 mg/kg, po (reference value: 14.2 +/- 7.49 X 10^3/mm'3); assay type: organism-based; parameters: dose 1000 mg/kg, route oral; settings: in vivo
Mus musculus [27] = assay: Toxicity in Swiss albino mouse assessed as change in WBC count at 300 mg/kg, po (reference value: 14.2 +/- 7.49 X 10^3/mm'3); assay type: organism-based; parameters: dose 300 mg/kg, route oral; settings: in vivo
Mus musculus [28] = assay: Toxicity in Swiss albino mouse assessed as change in RBC count at 1000 mg/kg, po (reference value: 5.43 +/- 0.27 million/mm'3); assay type: organism-based; parameters: dose 1000 mg/kg, route oral; settings: in vivo
Mus musculus [29] = assay: Toxicity in Swiss albino mouse assessed as change in RBC count at 50 mg/kg, po (reference value: 5.43 +/- 0.27 million/mm'3); assay type: organism-based; parameters: dose 50 mg/kg, route oral; settings: in vivo
Mus musculus [30] = assay: Toxicity in Swiss albino mouse assessed as change in RBC count at 5 mg/kg, po (reference value: 5.43 +/- 0.27 million/mm'3); assay type: organism-based; parameters: dose 5 mg/kg, route oral; settings: in vivo
Mus musculus [31] = assay: Toxicity in Swiss albino mouse assessed as change in total haemoglobin level at 50 mg/kg, po (reference value: 11.39 +/- 0.84 g/dL); assay type: organism-based; parameters: dose 50 mg/kg, route oral; settings: in vivo
Mus musculus [32] = assay: Toxicity in Swiss albino mouse assessed as change in total haemoglobin level at 5 mg/kg, po (reference value: 11.39 +/- 0.84 g/dL); assay type: organism-based; parameters: dose 5 mg/kg, route oral; settings: in vivo
Mus musculus [33] = assay: Toxicity in Swiss albino mouse assessed as change in body weight at 1000 mg/kg, po (reference value: 24.5 +/- 0.76 g); assay type: organism-based; parameters: dose 1000 mg/kg, route oral; settings: in vivo

`CCOC(=O)/C=C/c1ccc(O)c(/C(=C/c2ccc(O)cc2)C(=O)OCC)c1` was tested, and the Activity (Mus musculus [1]) was 24.33 g, the Activity (MDA-MB-231 [2]) was “inactive” and the Activity (MCF7 [3]) was “Active”. For the same compound, the IC50 (MDA-MB-231 [4]) was 0.45 µM, the IC50 (MCF7 [5]) was 9.29 µM and the Activity (Mus musculus [6]) was “Non-toxic”. For the same compound, the Activity (Mus musculus [7]) was “Non-toxic”, the Activity (Homo sapiens) was “Active” and the Activity (Mus musculus [8]) was “Non-toxic”. For the same compound, the Activity (Mus musculus [9]) was “Non-toxic”, the Activity (Mus musculus [10]) was “Non-toxic” and the Activity (Mus musculus [11]) was 60.3 mg/dL. The Activity (Mus musculus [12]) was 0.88 mg/mL, the Activity (Mus musculus [13]) was 134.38 mg/dL and the Activity (Mus musculus [14]) was 1.45 mg/dL. It also gave an Activity (Mus musculus [15]) of 1.05 mg/dL, an Activity (Mus musculus [16]) of 2.76 g/dL and an Activity (Mus musculus [17]) of 3.17 g/dL. It also gave an Activity (Mus musculus [18]) of 12.52 U/L, an Activity (Mus musculus [19]) of 13.15 U/L and an Activity (Mus musculus [20]) of 53.29 U/L. For the same compound, the Activity (Mus musculus [21]) was 34.34 U/L, the Activity (Mus musculus [22]) was 27.67 U/L and the Activity (Mus musculus [23]) was 143.89 U/L. The Activity (Mus musculus [24]) was 217.42 U/L, the Activity (Mus musculus [25]) was 234.14 U/L and the Activity (Mus musculus [26]) was 15.94 ×10³ /mm3. The Activity (Mus musculus [27]) was 13.76 ×10³ /mm3, the Activity (Mus musculus [28]) was 5.15 million/mm3 and the Activity (Mus musculus [29]) was 5.58 million/mm3. For the same compound, the Activity (Mus musculus [30]) was 5.99 million/mm3, the Activity (Mus musculus [31]) was 10.67 g/dL and the Activity (Mus musculus [32]) was 12.35 g/dL. The Activity (Mus musculus [33]) was 26.5 g.

Source: ChEMBL document CHEMBL3112586, “Synthesis of neolignans as microtubule stabilisers” (Bioorg Med Chem, 2014)
